Test results reported in ChEMBL document CHEMBL1125458, “3-O-alkylascorbic acids as free radical quenchers. 3. Protective effect on coronary occlusion-reperfusion induced arrhythmias in anesthetized rats” (1992).

Assays:
Rattus norvegicus [1] = test: Effect (10 mg/kg, iv) on coronary reperfusion-induced arrhythmias was assessed in anesthetized rats.(Intervals of ventricular tachycardia (VT)+ventricular fibrillation (VF) within 600 s.; assay type: functional, Cardiac ventricle
Cavia porcellus [2] = organism: Cavia porcellus; test: Inhibitory activity on atrial rate in isolated Guinea pig right atrea at 0.3 mg/mL concentration; assay type: functional, Cardiac atrium
Procedure, shortened: (§1)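 Right atria from male Hartley guinea pigs (450–550 g), loaded at 0.5 g, in Tyrode's solution at 37 °C gassed with 95% O2/5% CO2. Equilibrated at least 30 min until rate stable within 5 beats/min; spontaneous rate and contractile force recorded on polygraph after compound addition.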

Rattus norvegicus [3] = organism: Rattus norvegicus; test: Inhibition of lipid peroxidation in rat liver microsomes.; assay type: functional; design: concentration or dose not given beside the values; details: dose or concentration not given here
Procedure, shortened: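 Wistar rat liver microsomes (2.0 mg protein) in 83.5 mM KCl, 37.2 mM Tris-HCl pH 7.4 with 1 mM ADP, 10 µM FeCl3, 0.02 mM NADPH; compound added in DMF, tested at 10^-5 M. 37 °C, 20 min. Malondialdehyde measured by thiobarbituric acid method, A532; % inhibition, mean ± SD, n = 3–6.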

Cavia porcellus [4] = organism: Cavia porcellus; test: Inhibitory activity on atrial rate in isolated Guinea pig right atrea at 0.1 mg/mL concentration; assay type: functional, Cardiac atrium; procedure, shortened: as §1
Cavia porcellus [5] = organism: Cavia porcellus; test: Inhibitory activity on atrial contractility in isolated Guinea pig right atrea at 0.1 mg/mL concentration p<0.05; assay type: functional, Cardiac atrium; procedure, shortened: as §1
Cavia porcellus [6] = organism: Cavia porcellus; test: Inhibitory activity on atrial contractility in isolated Guinea pig right atrea at 0.03 mg/mL concentration p<0.05; assay type: functional, Cardiac atrium; procedure, shortened: as §1
Cavia porcellus [7] = organism: Cavia porcellus; test: Inhibitory activity on atrial contractility in isolated Guinea pig right atrea at 0.3 mg/mL concentration; assay type: functional, Cardiac atrium; procedure, shortened: as §1
Cavia porcellus [8] = organism: Cavia porcellus; test: Inhibitory activity on atrial rate in isolated Guinea pig right atrea at 0.03 mg/mL concentration; assay type: functional, Cardiac atrium; procedure, shortened: as §1
Rattus norvegicus [9] = test: Change in arterial blood pressure was measured at 0.3 mg/kg dose(iv) in anesthetized rats; assay type: functional, Artery
Procedure, shortened: (§2)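 Male Wistar rats, pentobarbital 60 mg/kg ip, supine. Compound suspended in saline with 1% olive oil and 1% Tween 80, injected via femoral vein. Femoral arterial pressure monitored 10 min after injection; change in mmHg, mean ± SE, n = 3–4.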

Cavia porcellus [10] = organism: Cavia porcellus; test: Inhibitory activity on atrial rate in isolated Guinea pig right atrea at 0.01 mg/mL concentration; assay type: functional, Cardiac atrium; procedure, shortened: as §1
Rattus norvegicus [11] = test: Effect (10 mg/kg, po) on coronary reperfusion-induced arrhythmias was assessed in anesthetized rats.(Intervals of ventricular tachycardia (VT)+ventricular fibrillation (VF) within 600 s.; assay type: functional, Cardiac ventricle
Procedure, shortened: (§3)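 Male Wistar rats (350–450 g) dosed orally 1 h before occlusion, then anesthetized with pentobarbital (60 mg/kg ip) and ventilated. LAD ligated 5 min, reperfused 10 min; VT plus VF durations summed within 600 s. Mean ± SE, n = 5–10; line 2 value is the minimum effective dose.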

Rattus norvegicus [12] = test: Antiarrhythmic activity against anesthetized rats after peroral administration; assay type: functional, Heart; procedure, shortened: as §3
Cavia porcellus [13] = organism: Cavia porcellus; test: Inhibitory activity on atrial contractility in isolated Guinea pig right atrea at 0.03 mg/mL concentration; assay type: functional, Cardiac atrium; procedure, shortened: as §1
Cavia porcellus [14] = organism: Cavia porcellus; test: Inhibitory activity on atrial contractility in isolated Guinea pig right atrea at 0.003 mg/mL concentration; assay type: functional, Cardiac atrium; procedure, shortened: as §1
Rattus norvegicus [15] = test: Effect (0.3 mg/kg, iv) on coronary reperfusion-induced arrhythmias was assessed in anesthetized rats.(Intervals of ventricular tachycardia (VT)+ventricular fibrillation (VF) within 600 s.; assay type: functional, Cardiac ventricle
Rattus norvegicus [16] = test: Antiarrhythmic activity against anesthetized rats after intravenous administration; assay type: functional, Heart
Cavia porcellus [17] = organism: Cavia porcellus; test: Inhibitory activity on atrial rate in isolated Guinea pig right atrea at 0.003 mg/mL concentration; assay type: functional, Cardiac atrium; procedure, shortened: as §1
Rattus norvegicus [18] = test: Change in heart rate was measured at mg/kg dose(iv) in anesthetized rats; assay type: functional
Procedure, shortened: (§4)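 Anesthetized male Wistar rats (pentobarbital 60 mg/kg ip); compound in saline/1% olive oil/1% Tween 80 given by femoral vein. Lead II ECG recorded and heart rate read by beat-to-beat tachograph for 10 min after dosing; change in beats/min, mean ± SE, n = 3–4.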

Rattus norvegicus [19] = test: inhibitory activity was tested against anesthetized rats at 10 mg/kg; assay type: functional
Cavia porcellus [20] = organism: Cavia porcellus; test: Inhibitory activity on atrial contractility in isolated Guinea pig right atrea at 0.01 mg/mL concentration; assay type: functional, Cardiac atrium; procedure, shortened: as §1
Cavia porcellus [21] = organism: Cavia porcellus; test: Inhibitory activity on atrial rate in isolated Guinea pig right atria at 0.03 mg/mL concentration; assay type: functional; details: Cardiac atrium; procedure, shortened: as §1
Cavia porcellus [22] = organism: Cavia porcellus; test: Inhibitory activity on atrial contractility in isolated Guinea pig right atria at 0.3 mg/mL concentration; assay type: functional; details: Cardiac atrium; procedure, shortened: as §1
Cavia porcellus [23] = organism: Cavia porcellus; test: Inhibitory activity against atrial rate in isolated Guinea pig right atrea at 0.3 mg/mL concentration; assay type: functional, Cardiac atrium; procedure, shortened: as §1
Cavia porcellus [24] = organism: Cavia porcellus; test: Inhibitory activity on atrial contractility in isolated Guinea pig right atria at 0.1 mg/mL concentration; assay type: functional; details: Cardiac atrium; procedure, shortened: as §1
Cavia porcellus [25] = organism: Cavia porcellus; test: Inhibitory activity on atrial contractility in isolated Guinea pig right atria at 0.03 mg/mL concentration; assay type: functional; details: Cardiac atrium; procedure, shortened: as §1
Rattus norvegicus [26] = test: Effect (30 mg/kg, iv) on coronary reperfusion-induced arrhythmias was assessed in anesthetized rats.(Intervals of ventricular tachycardia (VT)+ventricular fibrillation (VF) within 600 s.; assay type: functional, Cardiac ventricle
Cavia porcellus [27] = organism: Cavia porcellus; test: Inhibitory activity on atrial rate in isolated Guinea pig right atria at 0.1 mg/mL concentration; assay type: functional; details: Cardiac atrium
Procedure, shortened: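 Right atria from male Hartley guinea pigs (450–550 g), held under a 0.5 g load at 37 °C in Tyrode's solution gassed with 95% O2 + 5% CO2. After at least 30 min equilibration (rate stable within 5 beats/min), atrial rate and contractile force of spontaneously beating preparations were recorded on a polygraph with compound present.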

Rattus norvegicus [28] = test: Change in heart rate was measured at 1 mg/kg dose(iv) in anesthetized rats; assay type: functional; procedure, shortened: as §4
Rattus norvegicus [29] = test: Effect (30 mg/kg, po) on coronary reperfusion-induced arrhythmias was assessed in anesthetized rats.(Intervals of ventricular tachycardia (VT)+ventricular fibrillation (VF) within 600 s.; assay type: functional, Cardiac ventricle; procedure, shortened: as §3
Rattus norvegicus [30] = test: Change in heart rate was measured at 3 mg/kg dose(iv) in anesthetized rats; assay type: functional; procedure, shortened: as §4
Rattus norvegicus [31] = test: Change in arterial blood pressure was measured at 3 mg/kg dose(iv) in anesthetized rats; assay type: functional, Artery; procedure, shortened: as §2
Rattus norvegicus [32] = test: Effect (1 mg/kg, iv) on coronary reperfusion-induced arrhythmias was assessed in anesthetized rats.(Intervals of ventricular tachycardia (VT)+ventricular fibrillation (VF) within 600 s; assay type: functional, Cardiac ventricle
Rattus norvegicus [33] = test: inhibitory activity was tested against anesthetized rats; assay type: functional
Rattus norvegicus [34] = test: Change in arterial blood pressure was measured at 1 mg/kg dose(iv) in anesthetized rats; assay type: functional, Artery; procedure, shortened: as §2
Rattus norvegicus [35] = organism: Rattus norvegicus; test: Inhibitory effect on production of active oxygen species by rat peritoneal exudate macrophages; assay type: functional; design: concentration or dose not given beside the values
Procedure, shortened: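 Peritoneal exudate macrophages harvested 3 days after ip liquid paraffin (male Wistar rats), >90% viable. Assay: 125 mM sodium phosphate pH 6.5, 0.08 mM EDTA, 1.2 U LDH, 0.32 mM NADH, (2–3) × 10^6 cells, compound in DMF, 1 × 10^-4 M. Started with NADH.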

Cavia porcellus [36] = organism: Cavia porcellus; test: Inhibitory activity on atrial contractility in isolated Guinea pig right atrea at 0.1 mg/mL concentration; assay type: functional, Cardiac atrium; procedure, shortened: as §1
Rattus norvegicus [37] = test: Change in arterial blood pressure was measured at 0.1 mg/kg dose(iv) in anesthetized rats; assay type: functional, Artery; procedure, shortened: as §2
Rattus norvegicus [38] = test: Effect (0.1 mg/kg, iv) on coronary reperfusion-induced arrhythmias was assessed in anesthetized rats.(Intervals of ventricular tachycardia (VT)+ventricular fibrillation (VF) within 600 s; assay type: functional, Cardiac ventricle
Rattus norvegicus [39] = test: Change in heart rate was measured at 0.3 mg/kg dose(iv) in anesthetized rats; assay type: functional; procedure, shortened: as §4
Rattus norvegicus [40] = test: Change in heart rate was measured at 0.1 mg/kg dose(iv) in anesthetized rats; assay type: functional; procedure, shortened: as §4
Rattus norvegicus [41] = test: inhibitory activity was tested against anesthetized rats at 100 mg/kg; assay type: functional
Rattus norvegicus [42] = organism: Rattus norvegicus; test: Minimum effective dose of the compound; assay type: functional; details: read-out: MED
Rattus norvegicus [43] = test: Effect (100 mg/kg, po) on coronary reperfusion-induced arrhythmias was assessed in anesthetized rats.(Intervals of ventricular tachycardia (VT)+ventricular fibrillation (VF) within 600 s; assay type: functional, Cardiac ventricle; procedure, shortened: as §3

CCCCCCCCc1ccc(C(=O)COC2=C(O)C(=O)OC2C(O)CO)cc1 (configuration not stated)
Arrhythmias times (Rattus norvegicus [1]): 461 | Inhibition (Cavia porcellus [2]): 0.3% | inhibition (Rattus norvegicus [3]): 88% | Inhibition (Cavia porcellus [4]): -0.9% | Inhibition (Cavia porcellus [5]): 33.5% | Inhibition (Cavia porcellus [6]): 15.8% | Inhibition (Cavia porcellus [7]): 45% | Inhibition (Cavia porcellus [8]): -0.4%

CCCCCCCCCCCCCCCC(=O)OCC(O)C1OC(=O)C(O)=C1OCC(C)=O (configuration not stated)
Arrhythmias times (Rattus norvegicus [1]): 353 | inhibition (Rattus norvegicus [3]): 53%

COc1ccc(CCN(C)CCCC(C#N)(c2ccc(OC)c(OC)c2)C(C)C)cc1OC (configuration not stated) [VERAPAMIL]
Delta blood pressure (Rattus norvegicus [9]): -46.7 mmHg | Inhibition (Cavia porcellus [10]): 63% | Arrhythmias times (Rattus norvegicus [11]): 56.7 | Efficacy (Rattus norvegicus [12]): 10 mg/kg | Inhibition (Cavia porcellus [13]): 100% | Inhibition (Cavia porcellus [14]): 49.9% | inhibition (Rattus norvegicus [3]): 37% | Arrhythmias times (Rattus norvegicus [15]): 121 | Efficacy (Rattus norvegicus [16]): >0.3 mg/kg | Inhibition (Cavia porcellus [17]): 37.9% | Delta heart rate (Rattus norvegicus [18]): -70 beats min-1 | inhibition in vivo at 10 mg/kg (Rattus norvegicus [19]): 87% | Inhibition (Cavia porcellus [8]): 100% | Inhibition (Cavia porcellus [20]): 77.8%

CCCCc1ccc(C(=O)COC2=C(O)C(=O)OC2C(O)CO)cc1 (configuration not stated)
inhibition at 30 µg/mL (Cavia porcellus [21]): 8.8% | inhibition at 300 µg/mL (Cavia porcellus [22]): 67.1% | Inhibition (Cavia porcellus [23]): 25.6% | inhibition (Rattus norvegicus [3]): 82% | inhibition at 100 µg/mL (Cavia porcellus [24]): 52.8% | inhibition at 30 µg/mL (Cavia porcellus [25]): 36.2% | Arrhythmias times (Rattus norvegicus [26]): 325 | inhibition at 100 µg/mL (Cavia porcellus [27]): 17%

CCCCCCCCCCCC1OCC(C2OC(O)=C(O)C2=O)O1 (configuration not stated)
Delta heart rate (Rattus norvegicus [28]): -10.3 beats min-1 | Arrhythmias times (Rattus norvegicus [29]): 420.8 | Delta heart rate (Rattus norvegicus [30]): -75 beats min-1 | Efficacy (Rattus norvegicus [12]): 30 mg/kg | inhibition (Rattus norvegicus [3]): 89% | Delta blood pressure (Rattus norvegicus [31]): -30.3 mmHg | Efficacy (Rattus norvegicus [16]): >1 mg/kg | Arrhythmias times (Rattus norvegicus [32]): 186 | Inhibition (Rattus norvegicus [33]): 19% | Delta blood pressure (Rattus norvegicus [34]): -7 mmHg

CCCCCCCCCCC(=O)COC1=C(O)C(=O)OC1C(O)CO (configuration not stated)
inhibition (Rattus norvegicus [3]): 88% | Arrhythmias times (Rattus norvegicus [32]): 205 | Inhibition (Rattus norvegicus [35]): 11.1%

CCCCCCCCCCCCCCCCCCOC1=C(O)[C@@H](C(O)CO)OC1=O (some centres not stated)
Delta blood pressure (Rattus norvegicus [9]): -35.3 mmHg | Inhibition (Cavia porcellus [2]): -13.6% | Arrhythmias times (Rattus norvegicus [11]): 413.2 | Inhibition (Cavia porcellus [36]): -16.7% | Delta blood pressure (Rattus norvegicus [37]): -10 mmHg | Efficacy (Rattus norvegicus [12]): 10 mg/kg | Inhibition (Cavia porcellus [13]): -10.7% | Arrhythmias times (Rattus norvegicus [38]): 238 | inhibition (Rattus norvegicus [3]): 88% | Delta heart rate (Rattus norvegicus [39]): -55 beats min-1 | Inhibition (Cavia porcellus [4]): -6% | Efficacy (Rattus norvegicus [16]): >0.1 mg/kg | Delta heart rate (Rattus norvegicus [40]): -10 beats min-1 | Inhibition (Rattus norvegicus [35]): 87% | inhibition in vivo at 100 mg/kg (Rattus norvegicus [41]): 92% | minimal effective dose (Rattus norvegicus [42]): 100 mg/kg | Inhibition (Cavia porcellus [7]): -39.9% | Arrhythmias times (Rattus norvegicus [43]): 39.4 | inhibition in vivo at 10 mg/kg (Rattus norvegicus [19]): 20% | Inhibition (Cavia porcellus [8]): -1.8%

CCCCCCCCCCOC1=C(O)C(=O)OC1C(O)CO (configuration not stated)
Arrhythmias times (Rattus norvegicus [29]): 283.6 | inhibition (Rattus norvegicus [3]): 93% | Arrhythmias times (Rattus norvegicus [32]): 291 | Inhibition (Rattus norvegicus [35]): 15.9%

CCCCCCCCC(=O)COC1=C(O)C(=O)OC1C(O)CO (configuration not stated)
Arrhythmias times (Rattus norvegicus [1]): 433 | inhibition (Rattus norvegicus [3]): 64% | Inhibition (Rattus norvegicus [35]): 4.9%
